Here are results for five molecules from ChEMBL document CHEMBL3272082, “Racemic diastereoisomers of 1-amino-2-hydroxycyclopentanecarboxylic acid” (J Med Chem, 1976).

Calls of active or inactive are those of the source. No cut-off for these calls is given here.

A short description of data set [1]: Retardation factor of the compound in cyclohexylamine-water-methyl ethyl ketone-1-butanol at 1:2.5:5:5 ratio by paper chromatography. The format is physicochemical. Conditions: buffer. A digest of the protocol: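 Paper chromatography in cyclohexylamine–water–methyl ethyl ketone–1-butanol (1:2.5:5:5). Rf values compared with allothreonine and threonine run in the same system.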

Data set [2] deals with Jensen sarcoma. Nature of the data set: Inhibition of growth of rat Jensen sarcoma cells assessed as new cells at 50 ug/ml after 72 hrs in presence of 50 ug/ml threonine and 26 ug/ml serine (reference value: 100%). In kind it is functional. Further details: scale not given: the % may be the effect or the level left. In short, it runs like this:
(§1)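 Jensen sarcoma cells seeded at 400000 cells/flask in replicate flasks in McCoy's 7a medium with 10% fetal calf serum, gassed with 8% CO2–92% air, 37°, 24 hr, then counted for zero time. Medium replaced with fresh medium containing analog at 50 μg/ml, with threonine added as listed and serine in medium at 26 μg/ml. Medium renewed at 48 hr. New cells counted at 72 hr, expressed as % of control in normal medium.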

Data set [3] concerns Lactiplantibacillus plantarum. Kind of data set: Antimicrobial activity against Lactobacillus arabinosus 8014 assessed as growth inhibition up to 300 ug/ml. In kind it is functional, organism-based. A digest of the protocol:
(§2)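 Microbial growth toxicity tested by typical microbial procedures; each isomer at concentrations up to 300 μg/ml.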

The test system of data set [4] is Leuconostoc mesenteroides. Nature of the data set: Antimicrobial activity against Leuconostoc mesenteroides 10830 assessed as growth inhibition up to 300 ug/ml. In kind it is functional. In short, it runs like this:
as §2

The subject of data set [5] is Enterococcus faecalis. Nature of the data set: Antimicrobial activity against Streptococcus faecalis 8043 assessed as growth inhibition up to 300 ug/ml. The format is functional, organism-based. In short, it runs like this:
as §2

The subject of data set [6] is Escherichia coli. Nature of the data set: Antimicrobial activity against Escherichia coli 9723 assessed as growth inhibition up to 300 ug/ml. The format is functional, organism-based. A digest of the protocol:
as §2

Data set [7] concerns Jensen sarcoma. Kind of data set: Inhibition of growth of rat Jensen sarcoma cells assessed as new cells at 50 ug/ml after 72 hrs in presence of 26 ug/ml serine (reference value: 100%). In kind it is functional. Further details: scale not given: the % may be the effect or the level left. In short, it runs like this: as §1
Data set [8] deals with Jensen sarcoma. Nature of the data set: Inhibition of growth of rat Jensen sarcoma cells assessed as new cells at 50 ug/ml after 72 hrs in presence of 18 ug/ml threonine and 26 ug/ml serine (reference value: 100%). In kind it is functional. Further details: scale not given: the % may be the effect or the level left. A digest of the protocol:
as §1

For data set [9], the system named is Escherichia coli. Nature of the data set: Antimicrobial activity against Escherichia coli W assessed as growth inhibition up to 300 ug/ml. In kind it is functional. In short, it runs like this:
as §2

In data set [10] the test system is Jensen sarcoma. Nature of the data set: Inhibition of growth of rat Jensen sarcoma cells assessed as new cells at 50 ug/ml after 72 hrs in presence of 25 ug/ml threonine and 26 ug/ml serine (reference value: 100%). In kind it is functional. Further details: scale not given: the % may be the effect or the level left. A digest of the protocol: as §1

For the molecule `C[C@H](O)[C@H](N)C(=O)O`, in data set [1], the Rf amounted to 0.41.
On to `N[C@@]1(C(=O)O)CCC[C@@H]1O` (relative stereo), for which the Activity in data set [2] came out at 68%; in data set [7], 12%; in data set [8], 69%. Also, the “growth inhibition (GI)” value in data set [3], in data set [4], in data set [5], in [6] and in [9] was “inactive” each time. Further, the Rf in data set [1] is given as 0.38.
As for `N[C@@]1(C(=O)O)CCC[C@H]1O` (relative stereo), the Activity in data set [2] came to 68%; in data set [7], 12%; in data set [8], 68%. The “growth inhibition (GI)” value in data set [3], in data set [4], in data set [5], in data set [6] and in [9] was “inactive” each time. The Rf in data set [1] is on record as 0.45.
`NC1(C(=O)O)CCCC1` [CYCLOLEUCINE]: the figures for the Activity in data set [10] and in data set [7] were 5% and 0%, respectively.
As for `C[C@@H](O)[C@H](N)C(=O)O` [THREONINE], in [1], the Rf was determined as 0.54.
